Source: ChEMBL document CHEMBL5678805, “Intermittent administration of MEK inhibitor GDC-0973 plus PI3K inhibitor GDC-0941 triggers robust apoptosis and tumor growth inhibition” (Cancer Res, 2012)
pIC50: −log10 of the molar value. Calls of active or inactive are those of the source. The rule behind the calls is not given here.

What was measured:
DLD-1 [1] = experiment: Antitumor activity against human DLD-1 cells xenografted in mouse assessed as tumor growth inhibition at 3 mg/kg, po administered once a day for 21 days; format: functional; conditions: DLD-1, 504 h, time 21 day, read-out: TGI
Outline: (§1)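 Human tumor xenografts in mice. Drugs given orally, as single agents or combined with the PI3K inhibitor. Schedules were daily (QD) or every third day (Q3D) over 21 days. Tumor volume was measured by caliper as (L×W×W)/2. %TGI = 100×[1 − AUC(treatment/d)/AUC(vehicle/d)] from fitted growth curves, with group means. Tumor lysates were immunoblotted for pS6.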

[2] = Antitumor activity against human MOLM16 cells harboring FLT3 T227M mutant xenografted in mouse assessed as tumor growth inhibition at 2.5 mg/kg, po; format: functional, MOLM-16; conditions: read-out: TGI
Outline: (§2)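 Human tumor xenografts in mice were dosed orally at the indicated mg/kg. Tumor volume was measured with calipers as (L×W×W)/2. %TGI = 100 × [1 − (AUC treatment/d)/(AUC vehicle/d)], using the area under the fitted tumor-growth curve per day for each dose group relative to vehicle.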

[3] = biological target: ALK tyrosine kinase receptor (Homo sapiens, UniProt Q9UM73); experiment: Inhibition of ALK (unknown origin)
Sequence of ALK tyrosine kinase receptor (Q9UM73 whole entry): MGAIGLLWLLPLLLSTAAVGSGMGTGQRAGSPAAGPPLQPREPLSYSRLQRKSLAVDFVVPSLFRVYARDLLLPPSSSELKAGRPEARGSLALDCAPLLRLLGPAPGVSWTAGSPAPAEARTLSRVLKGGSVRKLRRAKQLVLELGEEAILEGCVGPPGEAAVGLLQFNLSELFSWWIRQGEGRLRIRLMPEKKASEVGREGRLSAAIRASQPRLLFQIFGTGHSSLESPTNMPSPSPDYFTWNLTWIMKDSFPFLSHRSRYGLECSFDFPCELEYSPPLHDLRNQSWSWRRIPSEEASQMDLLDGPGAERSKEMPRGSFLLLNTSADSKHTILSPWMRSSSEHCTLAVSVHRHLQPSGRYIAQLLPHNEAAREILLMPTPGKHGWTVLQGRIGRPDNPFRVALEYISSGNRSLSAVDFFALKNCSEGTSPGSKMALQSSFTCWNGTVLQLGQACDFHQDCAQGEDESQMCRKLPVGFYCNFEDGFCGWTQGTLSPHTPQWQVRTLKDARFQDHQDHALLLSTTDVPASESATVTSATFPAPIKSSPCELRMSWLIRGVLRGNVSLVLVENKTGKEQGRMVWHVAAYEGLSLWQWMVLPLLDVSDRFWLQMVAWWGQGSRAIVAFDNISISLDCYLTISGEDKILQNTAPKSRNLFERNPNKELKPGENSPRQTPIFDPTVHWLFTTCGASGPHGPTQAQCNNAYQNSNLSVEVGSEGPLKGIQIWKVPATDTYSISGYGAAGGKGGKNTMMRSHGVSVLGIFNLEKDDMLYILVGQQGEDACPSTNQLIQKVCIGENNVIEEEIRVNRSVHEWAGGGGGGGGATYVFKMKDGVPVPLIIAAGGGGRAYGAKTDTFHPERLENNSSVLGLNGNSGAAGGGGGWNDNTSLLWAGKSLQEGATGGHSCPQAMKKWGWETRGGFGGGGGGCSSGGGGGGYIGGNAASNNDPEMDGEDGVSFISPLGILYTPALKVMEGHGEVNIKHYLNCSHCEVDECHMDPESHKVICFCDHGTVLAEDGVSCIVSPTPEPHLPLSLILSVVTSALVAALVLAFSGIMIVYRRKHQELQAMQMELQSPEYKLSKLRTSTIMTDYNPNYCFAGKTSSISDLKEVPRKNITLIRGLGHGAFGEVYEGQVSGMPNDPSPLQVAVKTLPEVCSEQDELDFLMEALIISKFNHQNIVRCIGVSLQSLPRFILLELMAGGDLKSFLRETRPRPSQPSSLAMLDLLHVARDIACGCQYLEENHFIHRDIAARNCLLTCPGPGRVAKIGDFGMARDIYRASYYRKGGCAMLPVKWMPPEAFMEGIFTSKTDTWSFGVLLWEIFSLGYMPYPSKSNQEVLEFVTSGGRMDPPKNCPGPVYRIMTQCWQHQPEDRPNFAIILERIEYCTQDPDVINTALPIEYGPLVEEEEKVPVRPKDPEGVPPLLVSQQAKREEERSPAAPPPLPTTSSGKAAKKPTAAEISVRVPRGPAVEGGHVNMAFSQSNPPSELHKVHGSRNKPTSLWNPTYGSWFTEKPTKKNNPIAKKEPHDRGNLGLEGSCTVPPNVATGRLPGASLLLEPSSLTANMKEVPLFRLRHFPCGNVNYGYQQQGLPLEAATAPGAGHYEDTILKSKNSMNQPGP

[4] = biological target: Serine/threonine-protein kinase pim-2 (Homo sapiens, UniProt Q9P1W9); experiment: Inhibition of PIM2 (unknown origin)
[5] = biological target: Platelet-derived growth factor receptor alpha (Homo sapiens, UniProt P16234); experiment: Inhibition of PDGFRalpha (unknown origin)
Sequence of Platelet-derived growth factor receptor alpha (P16234 whole entry): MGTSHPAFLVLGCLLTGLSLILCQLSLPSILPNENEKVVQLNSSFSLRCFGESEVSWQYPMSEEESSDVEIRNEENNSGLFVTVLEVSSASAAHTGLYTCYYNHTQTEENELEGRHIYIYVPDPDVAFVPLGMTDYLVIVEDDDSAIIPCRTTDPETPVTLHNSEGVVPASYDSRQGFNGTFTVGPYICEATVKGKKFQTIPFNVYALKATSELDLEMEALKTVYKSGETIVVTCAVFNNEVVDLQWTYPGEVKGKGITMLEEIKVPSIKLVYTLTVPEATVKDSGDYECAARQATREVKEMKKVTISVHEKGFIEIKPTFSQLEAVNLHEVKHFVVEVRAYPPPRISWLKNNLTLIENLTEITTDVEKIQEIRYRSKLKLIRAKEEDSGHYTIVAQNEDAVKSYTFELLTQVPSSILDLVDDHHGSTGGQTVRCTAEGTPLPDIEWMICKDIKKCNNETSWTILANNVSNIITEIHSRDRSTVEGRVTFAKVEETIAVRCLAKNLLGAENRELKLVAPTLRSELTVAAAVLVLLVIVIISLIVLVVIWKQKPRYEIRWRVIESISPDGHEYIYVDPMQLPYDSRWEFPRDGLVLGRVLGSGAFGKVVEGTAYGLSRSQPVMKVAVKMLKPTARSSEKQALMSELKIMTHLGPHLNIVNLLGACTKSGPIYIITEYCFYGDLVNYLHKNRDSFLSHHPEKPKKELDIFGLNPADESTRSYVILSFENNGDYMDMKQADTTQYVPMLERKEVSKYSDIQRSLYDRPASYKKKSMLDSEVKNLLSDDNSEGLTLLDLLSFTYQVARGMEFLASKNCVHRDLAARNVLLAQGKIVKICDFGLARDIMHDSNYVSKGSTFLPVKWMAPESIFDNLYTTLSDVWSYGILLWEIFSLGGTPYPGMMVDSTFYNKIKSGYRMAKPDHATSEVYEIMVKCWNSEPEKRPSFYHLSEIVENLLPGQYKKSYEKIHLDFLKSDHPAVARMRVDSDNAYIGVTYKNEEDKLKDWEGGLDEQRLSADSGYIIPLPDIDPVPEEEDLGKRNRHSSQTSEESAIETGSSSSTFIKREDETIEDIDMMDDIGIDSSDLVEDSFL

[6] = biological target: Serine/threonine-protein kinase PAK 2 (Homo sapiens, UniProt Q13177); experiment: Inhibition of PAK2 (unknown origin)
Sequence of Serine/threonine-protein kinase PAK 2 (Q13177 whole entry): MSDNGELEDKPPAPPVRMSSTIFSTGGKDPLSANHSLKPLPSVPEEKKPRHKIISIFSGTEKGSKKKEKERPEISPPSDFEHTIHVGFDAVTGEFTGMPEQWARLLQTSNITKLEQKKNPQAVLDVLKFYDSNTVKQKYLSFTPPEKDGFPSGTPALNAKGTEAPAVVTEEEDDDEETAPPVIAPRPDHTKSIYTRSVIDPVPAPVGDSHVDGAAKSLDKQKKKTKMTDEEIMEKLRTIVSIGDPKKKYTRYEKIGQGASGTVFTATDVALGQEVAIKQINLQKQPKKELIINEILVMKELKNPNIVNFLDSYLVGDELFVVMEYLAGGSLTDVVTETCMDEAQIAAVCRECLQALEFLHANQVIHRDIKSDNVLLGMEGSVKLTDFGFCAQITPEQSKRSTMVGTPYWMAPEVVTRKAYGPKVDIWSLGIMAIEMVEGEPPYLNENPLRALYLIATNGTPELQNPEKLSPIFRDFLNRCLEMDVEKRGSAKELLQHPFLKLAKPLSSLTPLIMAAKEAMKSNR

[7] = biological target: Serine/threonine-protein kinase Chk1 (Homo sapiens, UniProt O14757); experiment: Inhibition of CHK1 (unknown origin)
Sequence of Serine/threonine-protein kinase Chk1 (O14757 whole entry): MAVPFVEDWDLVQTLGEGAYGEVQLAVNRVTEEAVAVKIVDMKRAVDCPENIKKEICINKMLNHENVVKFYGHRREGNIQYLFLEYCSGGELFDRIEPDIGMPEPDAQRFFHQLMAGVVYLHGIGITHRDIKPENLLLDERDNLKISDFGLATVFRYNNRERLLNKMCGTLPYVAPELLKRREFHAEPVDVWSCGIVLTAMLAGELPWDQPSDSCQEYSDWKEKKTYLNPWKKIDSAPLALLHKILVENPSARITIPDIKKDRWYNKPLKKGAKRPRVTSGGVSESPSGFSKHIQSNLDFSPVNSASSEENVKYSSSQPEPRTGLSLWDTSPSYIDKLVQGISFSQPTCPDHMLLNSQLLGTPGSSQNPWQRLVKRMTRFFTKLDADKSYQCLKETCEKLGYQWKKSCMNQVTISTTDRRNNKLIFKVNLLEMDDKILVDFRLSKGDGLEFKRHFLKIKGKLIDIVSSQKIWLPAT

A375.X1 = experiment: Antitumor activity against human A375.X1 cells xenografted in mouse assessed as reduction in ERK phosphorylation at 1 to 10 mg/kg, po by Western blot analysis; format: functional, organism-based; conditions: dose 1-10 mg/kg, time 74-96 hrs, TDE = time-dependent effect
Outline: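 A375.X1 xenograft mice were dosed orally at 1, 3, 5 or 10 mg/kg once daily for 3 days. Tumors were collected 2, 8 and 24 h after the last dose, pulverized frozen and resolved by 4–12% SDS-PAGE. p-ERK1/2 and t-ERK1/2 were measured by Western blot and quantified by band intensity, relative to vehicle-treated mice (0 h).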

A2058 = experiment: Antitumor activity against human A2058 cells xenografted in mouse assessed as tumor growth inhibition at 6 mg/kg, po administered once a day for 21 days in presence of 4-(2-(1H-indazol-4-yl)-6-((4-(methylsulfonyl)piperazin-1-yl)methyl)thieno[3,2-d]pyrimidin-4-yl)morpholine; format: functional; conditions: A2058, 504 h, time 21 day, read-out: TGI; outline: as §1
[8] = biological target: RAC-alpha serine/threonine-protein kinase (Homo sapiens, UniProt P31749); experiment: Inhibition of Akt1 (unknown origin)
[9] = Antitumor activity against human A375.X1 cells xenografted in mouse assessed as tumor growth inhibition at 20 mg/kg, po administered every third day for 21 days; format: functional; conditions: A375.X1, 504 h, time 21 day, read-out: TGI; outline: as §1
[10] = biological target: Phosphatidylinositol 4,5-bisphosphate 3-kinase catalytic subunit beta isoform (Homo sapiens, UniProt P42338); experiment: Inhibition of PI3Kbeta (unknown origin)
DLD-1 [11] = experiment: Antitumor activity against human DLD-1 cells xenografted in mouse assessed as tumor growth inhibition at 3 mg/kg, po administered once a day for 21 days in presence of 4-(2-(1H-indazol-4-yl)-6-((4-(methylsulfonyl)piperazin-1-yl)methyl)thieno[3,2-d]pyrimidin-4-yl)morpholine; format: functional; conditions: DLD-1, 504 h, time 21 day, read-out: TGI; outline: as §1
[12] = Antitumor activity against human MOLM16 cells harboring FLT3 T227M mutant xenografted in mouse assessed as tumor growth inhibition at 5 mg/kg, po; format: functional, MOLM-16; conditions: read-out: TGI; outline: as §2
[13] = biological target: Serine/threonine-protein kinase pim-3 (Homo sapiens, UniProt Q86V86); experiment: Inhibition of PIM3 (unknown origin)
LoVo [14] = experiment: Antitumor activity against human LoVo cells harboring KRAS G13D/CDKN2A P48L/FBXW7 R505C/MSH2/SMO G16_L17insLL/A324T/NF1 R1276Q/Y1607fs17/APC1114 mutant xenografted in mouse assessed as tumor growth inhibition at 10 mg/kg, po; format: functional; conditions: read-out: TGI
Outline: (§3)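 Single-agent dose ranging in human tumor xenograft mice at 2.5, 5 or 10 mg/kg oral. Tumor volume was measured by caliper as (L×W×W)/2. %TGI = 100×[1 − AUC(treatment/d)/AUC(vehicle/d)] from the fitted growth curve per dose group, relative to vehicle.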

[15] = Antitumor activity against human A375.X1 cells xenografted in mouse assessed as tumor growth inhibition at 20 mg/kg, po administered every third day for 21 days in presence of 4-(2-(1H-indazol-4-yl)-6-((4-(methylsulfonyl)piperazin-1-yl)methyl)thieno[3,2-d]pyrimidin-4-yl)morpholine; format: functional; conditions: A375.X1, 504 h, time 21 day, read-out: TGI; outline: as §1
[16] = Inhibition of AMPK (unknown origin); design: species or system Homo sapiens
[17] = biological target: Receptor-type tyrosine-protein kinase FLT3 (Homo sapiens, UniProt P36888); experiment: Inhibition of Flt3 (unknown origin)
Sequence of Receptor-type tyrosine-protein kinase FLT3 (P36888 whole entry): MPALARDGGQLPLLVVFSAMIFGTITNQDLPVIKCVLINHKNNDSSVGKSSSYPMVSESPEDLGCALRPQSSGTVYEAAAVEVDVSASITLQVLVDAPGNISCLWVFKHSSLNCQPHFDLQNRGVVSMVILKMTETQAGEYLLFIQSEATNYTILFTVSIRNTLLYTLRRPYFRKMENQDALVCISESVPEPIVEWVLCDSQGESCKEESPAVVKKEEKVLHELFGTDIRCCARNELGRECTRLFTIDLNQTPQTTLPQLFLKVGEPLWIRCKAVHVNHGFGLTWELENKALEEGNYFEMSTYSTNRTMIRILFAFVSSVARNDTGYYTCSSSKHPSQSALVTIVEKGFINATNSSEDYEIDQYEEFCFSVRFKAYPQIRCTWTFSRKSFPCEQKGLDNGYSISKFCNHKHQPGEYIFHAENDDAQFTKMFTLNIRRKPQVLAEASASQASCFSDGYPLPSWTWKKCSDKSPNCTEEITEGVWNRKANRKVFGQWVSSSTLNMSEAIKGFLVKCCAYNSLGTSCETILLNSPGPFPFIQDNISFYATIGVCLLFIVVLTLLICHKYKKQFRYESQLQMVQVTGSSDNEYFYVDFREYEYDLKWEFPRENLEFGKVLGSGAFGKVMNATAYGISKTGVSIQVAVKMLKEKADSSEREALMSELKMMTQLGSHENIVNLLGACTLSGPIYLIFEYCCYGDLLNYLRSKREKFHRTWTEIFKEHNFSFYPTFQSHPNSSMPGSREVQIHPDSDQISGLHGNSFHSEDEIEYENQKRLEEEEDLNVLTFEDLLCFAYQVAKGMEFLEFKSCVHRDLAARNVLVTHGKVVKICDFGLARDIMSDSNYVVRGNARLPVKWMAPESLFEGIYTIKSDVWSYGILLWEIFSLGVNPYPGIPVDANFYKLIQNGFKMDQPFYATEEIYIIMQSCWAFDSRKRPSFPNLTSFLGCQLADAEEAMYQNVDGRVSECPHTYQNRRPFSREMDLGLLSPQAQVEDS

888-mel [18] = experiment: Upregulation of Bim level in human 888-mel cells preincubated with compound for 24 hrs followed by compound washout and measured after 2 hrs in presence of 4-(2-(1H-indazol-4-yl)-6-((4-(methylsulfonyl)piperazin-1-yl)methyl)thieno[3,2-d]pyrimidin-4-yl)morpholine by immunoblotting analysis; format: functional, cell-based
[19] = Antitumor activity against human LS174T-HM7 cells xenografted in mouse assessed as tumor growth inhibition at 10 mg/kg, po; format: functional; conditions: read-out: TGI; outline: as §3
LoVo [20] = experiment: Antitumor activity against human LoVo cells harboring KRAS G13D/CDKN2A P48L/FBXW7 R505C/MSH2/SMO G16_L17insLL/A324T/NF1 R1276Q/Y1607fs17/APC1114 mutant xenografted in mouse assessed as tumor growth inhibition at 5 mg/kg, po; format: functional; conditions: read-out: TGI; outline: as §3
[21] = biological target: Serine/threonine-protein kinase NLK (Homo sapiens, UniProt Q9UBE8); experiment: Inhibition of NLK (unknown origin)
[22] = biological target: Mitogen-activated protein kinase 8 (Homo sapiens, UniProt P45983); experiment: Inhibition of JNK1 (unknown origin)
888-mel [23] = experiment: Inhibition of ERK phosphorylation in human 888-mel cells preincubated for 24 hrs followed by compound washout and measured after 2 hrs in presence of 4-(2-(1H-indazol-4-yl)-6-((4-(methylsulfonyl)piperazin-1-yl)methyl)thieno[3,2-d]pyrimidin-4-yl)morpholine by immunoblotting analysis; format: cell-based
Outline: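 The medium was then exchanged to remove compound. Lysates were prepared 2 and 24 h after washout and immunoblotted for cleaved PARP, p-AKT and p-ERK using HRP secondary antibody and ECL.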

[24] = biological target: Serine/threonine-protein kinase B-raf (Homo sapiens, UniProt P15056); experiment: Inhibition of BRAF (unknown origin)
NCI-H520 = experiment: Antitumor activity against human NCI-H520 cells harboring TP53 W146 and CDKN2A G G45 mutant xenografted in mouse assessed as tumor growth inhibition at 10 mg/kg, po; format: functional; conditions: read-out: TGI; outline: as §2
[25] = biological target: Vascular endothelial growth factor receptor 3 (Homo sapiens, UniProt P35916); experiment: Inhibition of Flt4 (unknown origin)

O=C(c1ccc(F)c(F)c1Nc1ccc(I)cc1F)N1CC(O)([C@@H]2CCCCN2)C1 [COBIMETINIB]
inhibition in vivo at 3 mg/kg (DLD-1 [1]): 47%
inhibition in vivo at 2.5 mg/kg [2]: 7%
pIC50 [3]: < 5.00
pIC50 [4]: < 5.00
pIC50 [5]: < 5.00
pIC50 [6]: < 5.00
pIC50 [7]: < 5.00
Activity (A375.X1): Tde
inhibition in vivo at 6 mg/kg (A2058): 73%
pIC50 [8]: < 5.00
inhibition in vivo at 20 mg/kg [9]: 94%
pIC50 [10]: < 5.00
inhibition in vivo at 3 mg/kg (DLD-1 [11]): 88%
inhibition in vivo at 5 mg/kg [12]: 30%
pIC50 [13]: < 5.00
inhibition in vivo at 10 mg/kg (LoVo [14]): 98%
inhibition in vivo at 20 mg/kg [15]: 118%
pIC50 [16]: < 5.00
pIC50 [17]: < 5.00
Activity (888-mel [18]): Active
inhibition in vivo at 10 mg/kg [19]: 37%
inhibition in vivo at 5 mg/kg (LoVo [20]): 73%
pIC50 [21]: < 5.00
pIC50 [22]: < 5.00
inhibition (888-mel [23]): Active
pIC50 [24]: < 5.00
inhibition in vivo at 10 mg/kg (NCI-H520): 21%
pIC50 [25]: < 5.00
